Active and inactive are the calls of the source. The rule behind the calls is not given here.

Series [1] concerns Leaf. Kind of series: Induction of ferulic acid accumulation in Pisum sativum (pea) leaves at 69 uM added to nutrient medium measured 5 to 15 days post onset of compound treatment by HPLC method. It is filed as functional. To be noted: Lathyrus oleraceus. The method in brief: (§1)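 Compound was added to the nutrient solution of 12-day-old pea plants (cv. Snap Sugar Boys), renewed every 3 days at pH 6–7. Leaves or roots were sampled at 0, 1, 3, 7, 10 and 15 days. Values are mean ± standard error, n = 5 single plants. One-way ANOVA with Fisher test versus untreated controls on each day, p < 0.05.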

Series [2] deals with Leaf. Kind of series: Induction of p-coumaric acid accumulation in Pisum sativum (pea) leaves at 69 uM added to nutrient medium measured 5 to 15 days post onset of compound treatment by HPLC method. To be noted: Lathyrus oleraceus. It is filed as functional. The method in brief:
as §1

In series [3] the test system is Root. Kind of series: Increase in lignin content in Pisum sativum (pea) roots at 69 uM added to nutrient medium measured 10 days post onset of compound treatment. To be noted: Lathyrus oleraceus. It is filed as functional. The essentials:
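Compound was added to the nutrient solution of 12-day-old pea plants (cv. Snap Sugar Boys). Solution was renewed every 3 days at pH 6–7. Lignin was measured in roots from plants sampled on set days up to day 15.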

The subject of series [4] is Root. Briefly: Induction of caffeic acid accumulation in Pisum sativum (pea) roots at 69 uM added to nutrient medium measured 5 to 15 days post onset of compound treatment by HPLC method. The series is classed as functional. To be noted: Lathyrus oleraceus. The method in brief: as §1
Series [5] deals with Root. Briefly: Induction of ferulic acid accumulation in Pisum sativum (pea) roots at 69 uM added to nutrient medium measured 5 to 15 days post onset of compound treatment by HPLC method. It is filed as functional. To be noted: Lathyrus oleraceus. The method in brief: as §1
Series [6] concerns Pisum sativum. Kind of series: Growth inhibition in Pisum sativum (pea) at 69 uM added to nutrient medium measured 22 to 23 days post onset of compound treatment. It is filed as functional, organism-based. To be noted: Lathyrus oleraceus. The essentials:
(§2)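 Pea (cv. Snap Sugar Boys) grown hydroponically. Compound added to the nutrient solution at 12 days old. Solution was renewed every 3 days, with pH held between 6 and 7. Plants were followed over the treatment period.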

In series [7] the test system is Root. Briefly: Induction of p-coumaric acid accumulation in Pisum sativum (pea) roots at 69 uM added to nutrient medium measured 5 to 15 days post onset of compound treatment by HPLC method. It is filed as functional. To be noted: Lathyrus oleraceus. The essentials:
as §1

The subject of series [8] is Leaf. Kind of series: Induction of caffeic acid accumulation in Pisum sativum (pea) leaves at 69 uM added to nutrient medium measured 5 to 15 days post onset of compound treatment by HPLC method. The series is classed as functional. To be noted: Lathyrus oleraceus. The method in brief: as §1
In series [9] the test system is Leaf. Kind of series: Induction of sinapic acid accumulation in Pisum sativum (pea) leaves at 69 uM added to nutrient medium measured 5 to 15 days post onset of compound treatment by HPLC method. It is filed as functional. To be noted: Lathyrus oleraceus. The method in brief: as §1
Series [10] deals with Root. Briefly: Reduction in sinapic acid accumulation in Pisum sativum (pea) roots at 69 uM added to nutrient medium measured 3 to 10 days post onset of compound treatment by HPLC method. It is filed as functional. To be noted: Lathyrus oleraceus. The method in brief:
as §1

For series [11], the system named is Root. Briefly: Induction of PAL activity in Pisum sativum (pea) roots at 69 uM added to nutrient medium measured 5 to 15 days post onset of compound treatment. The series is classed as functional. To be noted: Lathyrus oleraceus. The method in brief:
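Roots were taken from 12-day-old pea plants (cv. Snap Sugar Boys) treated via nutrient solution, renewed every 3 days at pH 6–7. For PAL activity, extracts were not filtered on Sephadex G-25. Reaction ran 1 h at 37 °C, then HCl was added and the mixture was centrifuged at 5000g for 5 min.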

Series [12] has as its system Root. Briefly: Induction of DAHPS enzyme expression in Pisum sativum (pea) roots at 69 uM added to nutrient medium measured 5 to 15 days post onset of compound treatment by immunoblot. The series is classed as functional. To be noted: Lathyrus oleraceus. The method in brief: (§3)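 Roots were taken from pea plants (cv. Snap Sugar Boys) treated via nutrient solution from 12 days old, with the solution renewed every 3 days. Samples were taken at days 3, 7, 10 and 15.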

Series [13] has as its system Root. Kind of series: Reduction in sinapic acid accumulation in Pisum sativum (pea) roots at 28 nM added to nutrient medium measured 3 to 10 days post onset of compound treatment by HPLC method. The series is classed as functional. To be noted: Lathyrus oleraceus. The essentials:
as §1

Series [14] relates to Root. Briefly: Induction of DAHPS enzyme expression in Pisum sativum (pea) roots at 28 nM added to nutrient medium measured 5 to 15 days post onset of compound treatment by immunoblot. The series is classed as functional. To be noted: Lathyrus oleraceus. The method in brief:
as §3

In series [15] the test system is Pisum sativum. Briefly: Growth inhibition in Pisum sativum (pea) at 28 nM added to nutrient medium measured 22 to 23 days post onset of compound treatment. The series is classed as functional, organism-based. To be noted: Lathyrus oleraceus. The essentials:
as §2

Series [16] concerns Root. Kind of series: Induction of p-coumaric acid accumulation in Pisum sativum (pea) roots at 28 nM added to nutrient medium measured 5 to 15 days post onset of compound treatment by HPLC method. The series is classed as functional. To be noted: Lathyrus oleraceus. The method in brief: as §1
In series [17] the test system is Root. Briefly: Induction of caffeic acid accumulation in Pisum sativum (pea) roots at 28 nM added to nutrient medium measured 5 to 15 days post onset of compound treatment by HPLC method. It is filed as functional. To be noted: Lathyrus oleraceus. The method in brief: as §1
For series [18], the system named is Leaf. Briefly: Induction of sinapic acid accumulation in Pisum sativum (pea) leaves at 28 nM added to nutrient medium measured 5 to 15 days post onset of compound treatment by HPLC method. It is filed as functional. To be noted: Lathyrus oleraceus. The essentials:
as §1

Series [19] has as its system Root. Kind of series: Induction of ferulic acid accumulation in Pisum sativum (pea) roots at 28 nM added to nutrient medium measured 5 to 15 days post onset of compound treatment by HPLC method. The series is classed as functional. To be noted: Lathyrus oleraceus. The essentials: as §1
Series [20] concerns Leaf. Briefly: Induction of ferulic acid accumulation in Pisum sativum (pea) leaves at 28 nM added to nutrient medium measured 5 to 15 days post onset of compound treatment by HPLC method. The series is classed as functional. To be noted: Lathyrus oleraceus. The essentials: as §1
Series [21] concerns Leaf. Kind of series: Induction of p-coumaric acid accumulation in Pisum sativum (pea) leaves at 28 nM added to nutrient medium measured 5 to 15 days post onset of compound treatment by HPLC method. It is filed as functional. To be noted: Lathyrus oleraceus. The method in brief: as §1
For series [22], the system named is Leaf. Briefly: Induction of caffeic acid accumulation in Pisum sativum (pea) leaves at 28 nM added to nutrient medium measured 5 to 15 days post onset of compound treatment by HPLC method. It is filed as functional. To be noted: Lathyrus oleraceus. The method in brief: as §1
Series [23] has as its system Pisum sativum. Briefly: Growth inhibition in Pisum sativum (pea) assessed as shoot growth arrest at 1 mM added to nutrient medium measured within 10 days post onset of compound treatment. It is filed as functional, organism-based. To be noted: Lathyrus oleraceus. The method in brief:
(§4)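 Pea (Pisum sativum cv. Snap Sugar Boys) plants were grown in nutrient solution. At 12 days old, 1 mM phenolic acid was added to the solution. The solution was replaced every 3 days and kept at pH 6–7. Samples were collected at 0, 1, 3, 7, 10 and 15 days. Untreated plants were controls. One-way ANOVA with Fisher test, p < 0.05.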

Series [24] deals with Root. Kind of series: Effect on starch content in Pisum sativum (pea) roots at 1 mM added to nutrient medium measured 5 to 15 days post onset of compound treatment by capillary electrophoresis method. It is filed as functional. To be noted: Lathyrus oleraceus. The method in brief:
as §4

Series [25] deals with Root. Briefly: Induction of ADH protein enzyme expression in Pisum sativum (pea) roots at 1 mM added to nutrient medium measured 5 to 15 days post onset of compound treatment by immunoblot. The series is classed as functional. To be noted: Lathyrus oleraceus. The method in brief: as §4
Series [26] concerns Root. Briefly: Effect on sucrose content in Pisum sativum (pea) roots at 1 mM added to nutrient medium measured 5 to 15 days post onset of compound treatment by capillary electrophoresis method. It is filed as functional. To be noted: Lathyrus oleraceus. The method in brief:
as §4

For series [27], the system named is Leaf. Kind of series: Increase in starch content in Pisum sativum (pea) leaves at 1 mM added to nutrient medium measured 5 to 15 days post onset of compound treatment by capillary electrophoresis method. The series is classed as functional. To be noted: Lathyrus oleraceus. The essentials: as §4
Series [28] relates to Leaf. Kind of series: Increase in quinate content in Pisum sativum (pea) leaves at 1 mM added to nutrient medium measured 5 to 15 days post onset of compound treatment by ion chromatography. The series is classed as functional. To be noted: Lathyrus oleraceus. The essentials: as §4
Series [29] relates to Leaf. Kind of series: Drug level in Pisum sativum (pea) leaves at 1 mM added to nutrient medium measured 5 to 15 days post onset of compound treatment by HPLC method. The series is classed as ADME. To be noted: lathyrus oleraceus, 1000 µM. The method in brief: as §4
The test system of series [30] is Root. Briefly: Drug level in Pisum sativum (pea) roots at 1 mM added to nutrient medium measured 5 to 15 days post onset of compound treatment by HPLC method. It is filed as ADME. To be noted: lathyrus oleraceus, 1000 µM. The method in brief: as §4
The test system of series [31] is Root. Briefly: Induction of PDC protein expression in Pisum sativum (pea) roots at 1 mM added to nutrient medium measured 5 to 15 days post onset of compound treatment by immunoblot. To be noted: Lathyrus oleraceus. It is filed as functional. The method in brief: as §4
Series [32] has as its system Pisum sativum. Kind of series: Growth inhibition in Pisum sativum (pea) assessed as root elongation arrest at 1 mM added to nutrient medium measured within 1 day post onset of compound treatment. It is filed as functional, organism-based. To be noted: Lathyrus oleraceus. The essentials:
as §4

Series [33] relates to Root. Kind of series: Reduction in PAL activity in Pisum sativum (pea) roots at 1 MM added to nutrient medium measured 7 days post onset of compound treatment. Further details: dose or concentration left out as unconfirmed. To be noted: Lathyrus oleraceus. The series is classed as functional. The method in brief: as §4
In series [34] the test system is Root. Briefly: Increase in lignin content in Pisum sativum (pea) roots at 1 mM added to nutrient medium measured 5 to 15 days post onset of compound treatment. The series is classed as functional. To be noted: Lathyrus oleraceus. The method in brief:
as §4

Take `CCc1cnc(C2=NC(C)(C(C)C)C(=O)N2)c(C(=O)O)c1` (centres undefined): the result with Leaf [1], with Leaf [2], in the series with Root [3], in the series with Root [4], in the series with Root [5] and in the series with Root [7] was Active. Also, the result in the series with Leaf [8], with Leaf [9], in the series on Root [10] and in the series with Root [12] was Active. The “growth inhibition (GI)” value in the series with Pisum sativum [6] is “Active”. Further, in the series on Root [11], the outcome was inactive.
On to `COc1nc(C)nc(NC(=O)NS(=O)(=O)c2ccccc2Cl)n1`, for which the result in the series on Root [13], in the series on Root [14], in the series with Root [16], in the series with Root [17], in the series on Leaf [18] and in the series on Root [19] was Active. The outcome in the series on Leaf [20], with Leaf [21] and in the series with Leaf [22] was Active. In addition, in the series on Pisum sativum [15], the “growth inhibition (GI)” value is “Active”.
As for `O=C(O)/C=C/c1ccc(O)cc1` [COUMARIC ACID], the result with Pisum sativum [23], with Root [25], in the series with Leaf [27], with Leaf [28], in the series on Root [31] and with Pisum sativum [32] was Active. The outcome with Root [24] and in the series on Root [26] was inactive. In addition, the Drug uptake result in the series with Leaf [29] and with Root [30] was “Active” in each case.
With `COc1cc(/C=C/C(=O)O)ccc1O` [FERULATE], the outcome in the series on Pisum sativum [23], in the series with Root [33], with Root [25], in the series on Leaf [27], in the series with Leaf [28] and in the series with Root [31] was Active. For the same compound, the result with Root [34] and with Pisum sativum [32] was Active. In addition, the result in the series with Root [24] and with Root [26] was inactive. Moreover, the Drug uptake entry with Leaf [29] and in the series with Root [30] was “Active” each time.
